In paper PMC7931646 (The Journal of Experimental Medicine, 2021):
Read-outs that look alike come from different tables or passages of the source.

Columns and labels:
[1] = Kinetic solubility in simulated intestinal fluids; assay type: physicochemical
Method in brief: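 Dissolved test compound concentration in FaSSIF or FeSSIF simulated intestinal fluids, determined by UV/Vis absorbance.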

[2] = Liver microsomal stability, mouse; assay type: in vitro ADME; settings: liver microsomes
Method in brief: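 Test compound at 1 µM was incubated for 30 min with liver microsomes at 1 mg/ml (human, rat or mouse). Result is percent of parent compound remaining.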

[3] = target: CYP450 3A4 (Homo sapiens, UniProt P08684); assay: CYP450 inhibition, recombinant isoform; assay type: in vitro ADME
Sequence of CYP450 3A4 (P08684 whole entry, canonical isoform): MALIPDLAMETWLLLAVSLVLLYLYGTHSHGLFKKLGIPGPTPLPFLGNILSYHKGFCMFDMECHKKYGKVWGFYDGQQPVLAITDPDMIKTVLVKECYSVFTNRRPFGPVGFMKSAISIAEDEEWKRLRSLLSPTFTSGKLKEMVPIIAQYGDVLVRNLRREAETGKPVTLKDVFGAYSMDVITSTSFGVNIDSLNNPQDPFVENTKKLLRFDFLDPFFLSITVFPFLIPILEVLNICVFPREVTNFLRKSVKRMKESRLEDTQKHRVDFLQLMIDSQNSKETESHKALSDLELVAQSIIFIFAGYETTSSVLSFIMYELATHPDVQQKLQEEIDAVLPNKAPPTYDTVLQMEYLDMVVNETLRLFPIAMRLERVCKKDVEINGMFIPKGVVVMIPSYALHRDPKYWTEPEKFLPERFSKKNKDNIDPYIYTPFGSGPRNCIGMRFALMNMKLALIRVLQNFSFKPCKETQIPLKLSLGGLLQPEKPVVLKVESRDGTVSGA
Method in brief: (§1)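 Recombinant human CYP450 isoforms were incubated with isoform-specific probe substrates; for CYP3A4 these were midazolam and testosterone. Inhibition was quantified by LC-MS/MS analysis of probe-substrate turnover.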

[4] = target: T1, CYP450 1A2 (Homo sapiens, UniProt P05177); assay: CYP450 inhibition, recombinant isoform; assay type: in vitro ADME
T1 sequence (P05177 1-516): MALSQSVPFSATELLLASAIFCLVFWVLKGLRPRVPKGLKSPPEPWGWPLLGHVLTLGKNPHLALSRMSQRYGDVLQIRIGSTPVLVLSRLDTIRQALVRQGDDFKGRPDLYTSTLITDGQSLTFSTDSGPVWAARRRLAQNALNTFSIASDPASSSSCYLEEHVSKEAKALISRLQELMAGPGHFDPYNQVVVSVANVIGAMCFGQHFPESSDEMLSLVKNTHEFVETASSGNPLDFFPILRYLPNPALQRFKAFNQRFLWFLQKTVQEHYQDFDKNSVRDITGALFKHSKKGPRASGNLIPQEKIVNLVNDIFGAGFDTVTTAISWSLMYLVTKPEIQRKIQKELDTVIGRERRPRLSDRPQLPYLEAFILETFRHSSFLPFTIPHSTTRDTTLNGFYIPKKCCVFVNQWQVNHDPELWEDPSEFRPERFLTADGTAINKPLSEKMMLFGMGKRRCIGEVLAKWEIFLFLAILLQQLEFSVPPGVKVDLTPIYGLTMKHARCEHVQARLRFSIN
Method in brief: as §1

[5] = target: CYP450 2C19 (Homo sapiens, UniProt P33261); assay: CYP450 inhibition, recombinant isoform; assay type: in vitro ADME
Sequence of CYP450 2C19 (P33261 whole entry, canonical isoform): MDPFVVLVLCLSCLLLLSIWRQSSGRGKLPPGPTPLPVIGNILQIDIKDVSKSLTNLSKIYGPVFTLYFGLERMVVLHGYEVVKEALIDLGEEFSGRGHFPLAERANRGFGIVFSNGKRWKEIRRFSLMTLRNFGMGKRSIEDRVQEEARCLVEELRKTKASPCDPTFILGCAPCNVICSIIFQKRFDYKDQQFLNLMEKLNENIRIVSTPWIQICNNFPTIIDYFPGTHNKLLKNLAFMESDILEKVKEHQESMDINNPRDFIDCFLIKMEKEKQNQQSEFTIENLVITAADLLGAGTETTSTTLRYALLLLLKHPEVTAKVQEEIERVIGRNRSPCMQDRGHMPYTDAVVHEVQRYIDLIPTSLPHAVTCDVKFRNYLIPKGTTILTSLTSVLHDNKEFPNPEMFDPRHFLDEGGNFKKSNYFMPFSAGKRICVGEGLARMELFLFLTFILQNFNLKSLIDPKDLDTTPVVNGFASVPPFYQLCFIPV
Method in brief: as §1

[6] = target: CYP450 2D6 (Homo sapiens, UniProt P10635); assay: CYP450 inhibition, recombinant isoform; assay type: in vitro ADME
Sequence of CYP450 2D6 (P10635 whole entry, canonical isoform): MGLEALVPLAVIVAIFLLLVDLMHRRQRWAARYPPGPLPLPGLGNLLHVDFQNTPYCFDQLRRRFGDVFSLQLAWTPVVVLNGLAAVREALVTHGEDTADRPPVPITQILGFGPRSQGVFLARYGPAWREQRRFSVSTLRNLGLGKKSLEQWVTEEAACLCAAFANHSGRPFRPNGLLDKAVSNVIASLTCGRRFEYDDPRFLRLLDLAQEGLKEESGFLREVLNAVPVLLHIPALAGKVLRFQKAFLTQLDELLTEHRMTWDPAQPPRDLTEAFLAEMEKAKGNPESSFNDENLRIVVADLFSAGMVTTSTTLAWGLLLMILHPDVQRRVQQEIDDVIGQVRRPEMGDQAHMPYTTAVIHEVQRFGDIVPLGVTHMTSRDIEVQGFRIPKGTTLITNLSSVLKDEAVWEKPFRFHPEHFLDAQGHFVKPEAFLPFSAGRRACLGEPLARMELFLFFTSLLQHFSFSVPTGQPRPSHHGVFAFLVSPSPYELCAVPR
Method in brief: as §1

[7] = MDR1-MDCK permeability; assay type: in vitro ADME; settings: dog
Method in brief: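 Transport across MDR1-MDCK cell monolayers. Apparent permeability was measured in the apical-to-basolateral direction (× 10−6 cm/s). Efflux ratio was calculated as Papp B-A / Papp A-B.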

[8] = target: histamine H1 (Homo sapiens, UniProt P35367); assay: CEREP off-target radioligand binding panel; settings: read-out: inhibition of ligand binding
Sequence of histamine H1 (P35367 whole entry): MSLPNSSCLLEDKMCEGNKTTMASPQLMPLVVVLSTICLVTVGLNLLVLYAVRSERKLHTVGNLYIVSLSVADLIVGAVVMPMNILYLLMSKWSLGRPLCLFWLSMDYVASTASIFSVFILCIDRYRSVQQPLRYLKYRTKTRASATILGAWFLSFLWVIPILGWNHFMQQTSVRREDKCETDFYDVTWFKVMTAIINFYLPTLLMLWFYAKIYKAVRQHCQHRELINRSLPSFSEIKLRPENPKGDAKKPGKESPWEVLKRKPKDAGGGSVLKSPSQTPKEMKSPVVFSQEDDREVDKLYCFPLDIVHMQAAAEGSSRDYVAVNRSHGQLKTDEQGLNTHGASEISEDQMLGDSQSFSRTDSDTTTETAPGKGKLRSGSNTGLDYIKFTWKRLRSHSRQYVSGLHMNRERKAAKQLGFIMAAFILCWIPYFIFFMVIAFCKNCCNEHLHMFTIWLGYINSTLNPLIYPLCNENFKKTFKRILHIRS
Method in brief: (§2)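 CEREP secondary-pharmacology panel of 55 receptors, transporters and ion channels. Test compound at 10 µM was assessed for inhibition of binding of a radiolabelled reference ligand specific to each target. Result is percent inhibition of ligand binding.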

[9] = test system: κ opioid receptors; assay: CEREP off-target radioligand binding panel; settings: 10 µM
Method in brief: as §2

[10] = target: μ opioid receptors (Homo sapiens, UniProt P35372); assay: CEREP off-target radioligand binding panel; settings: read-out: inhibition of ligand binding
Sequence of μ opioid receptors (P35372 whole entry): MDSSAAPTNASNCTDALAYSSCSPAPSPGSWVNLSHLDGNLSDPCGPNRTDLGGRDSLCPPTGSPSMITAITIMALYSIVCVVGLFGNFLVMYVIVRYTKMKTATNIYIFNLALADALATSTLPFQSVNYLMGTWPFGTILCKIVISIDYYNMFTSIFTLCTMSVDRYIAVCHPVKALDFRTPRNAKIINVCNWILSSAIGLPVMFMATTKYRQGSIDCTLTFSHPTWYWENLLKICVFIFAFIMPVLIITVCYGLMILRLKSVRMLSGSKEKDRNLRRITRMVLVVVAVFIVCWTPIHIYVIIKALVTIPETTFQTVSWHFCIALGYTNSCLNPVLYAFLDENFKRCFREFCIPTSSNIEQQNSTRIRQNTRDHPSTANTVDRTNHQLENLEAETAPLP
Method in brief: as §2

[11] = test system: chloride channel (γ-aminobutyric acid–gated); assay: CEREP off-target radioligand binding panel; settings: 10 µM
Method in brief: as §2

[12] = Single-dose i.v./po PK in male CD-1 mice; assay type: in vivo, mouse; settings: for clearance: male, CD-1, mouse, plasma, iv, 1 mg/kg
Method in brief: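 CD-1 mice received a single i.v. dose of 1 mg/kg (n = 12) or an oral gavage dose of 5 mg/kg (n = 12). Brains were collected at 1, 4, 8 and 12 h. Oral bioavailability came from i.v./po comparison; fabs came from kinetic analysis.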

[13] = test system: Aβ42 and Aβ40 levels in plasma and brain; assay: Acute single-dose time course efficacy in C57BL/6J mice; assay type: in vivo, mouse
[14] = Necropsy, histopathology and weight gain in chronically treated PSAPP mice; assay type: in vivo, mouse; settings: chronic 25 mg/kg/d, 3 mo
Method in brief: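 Female PSAPP mice, 9–10 per group, were dosed with vehicle (PEG 400/water/Tween 20) or test compound 25 mg/kg/d by oral gavage for 3 mo. Body weight was recorded three times weekly to monitor weight gain. Necropsy and histopathology followed the treatment period.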

[15] = 7-d dose range-finding toxicity and toxicokinetic study in rats; assay type: in vivo, rat
[16] = test system: Aβ38, Aβ40, Aβ42 in plasma; assay: Acute single-dose escalation and time course efficacy in NHPs; assay type: in vivo, cynomolgus macaque
Method in brief: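 Cynomolgus macaques, two male and two female. Escalation phase: single nasogastric doses of 0, 10, 30, 100 and 200 mg/kg, with blood taken 4 h post-dose. Repeat phase: 200 mg/kg for 2 d, then 100 mg/kg for 5 d, with blood on days 1 and 7 at predose and 1, 2, 4, 8 and 24 h. K3EDTA plasma was stored at ≤ −60°C. Aβ38/40/42 were measured by MSD multiplex assay.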

[17] = Metabolite profile in hepatocytes; assay type: in vitro ADME; settings: metabolite profiling in five species (mouse, rat, dog, NHP, human)
Method in brief: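 Test compound at 1 µM was incubated at 37°C for 4 h with cryopreserved hepatocytes from mouse, rat, dog, monkey or human. Metabolite masses and relative abundance came from HPLC/MS/MS peak areas. Structures were characterised by LC/MS/MS on a Q-Trap instrument.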

[18] = GLP 28-d repeat-dose toxicity and in vivo micronucleus study in rats; parameters: species or system rat
[19] = Human PK and 50% effective dose projection
[20] = Estimation of effective AUC and unbound Ceffective in rodents
[21] = single oral dose 5 mg/kg, 6–12 h after administration

COc1nc(-c2cc(C)c(N[C@@H](C)c3cc(F)cc(F)c3)nn2)ccc1-n1cnc(C)c1 [Compound 2, (S)-N-(1-(3,5-difluorophenyl)ethyl)-6-(6-methoxy-5-(4-methyl-1H-imidazol-1-yl)pyridin-2-yl)-4-methylpyridazin-3-amine]
FaSSIF dissolved compound concentration ([1]; FaSSIF pH 6.5, UV/Vis absorbance): 80 | FeSSIF dissolved compound concentration ([1]; FeSSIF pH 5.8, UV/Vis absorbance): 79 | remaining at 0.5 h, 1 µM [2]: 91% | IC50 [3]: 9.4 µM | IC50 ([3]; CYP450 IC50 3A4 (m), probe substrate midazolam): 42 µM | IC50 [4]: 12 µM | IC50 [5]: 12 µM | IC50 [6]: 11 µM | Papp A→B [7]: 23.3 ×10⁻⁶ cm/s | inhibition at 10 µM [8]: > 50% | inhibition of ligand binding [9]: Greater than 50% | inhibition at 10 µM [10]: > 50% | inhibition of ligand binding [11]: Greater than 50% | clearance ([12]; CL, mice): 8 mL/min/kg | clearance ([12]; Cl, male CD-1 mice): 8.05 mL/min/kg | CL as percent of reported hepatic blood flow ([12]; mice, hepatic blood flow 95 ml/min/kg): < 10% | fraction of dose absorbed from intestinal lumen (fabs) ([12]; mice, kinetic analysis): ~90% | reduction of brain Aβ42 levels [13, 21]: ~50% | reduction of plasma Aβ42 levels [13, 21]: ~70% | duration of appreciable lowering of brain Aβ42 peptide levels ([13]; single oral dose 10 mg/kg): ~24 h | reduction of Aβ42 levels in brain at peak reduction ([13]; single oral dose 10 mg/kg): > 70% | reduction of Aβ42 levels in plasma at peak reduction ([13]; single oral dose 10 mg/kg): > 90% | time of maximal reduction of Aβ42 levels in plasma ([13]; single oral dose 5 or 10 mg/kg): 1 h | full-body necropsy and histopathology [14]: no overt evidence of toxicity | weight gain ([14]; data not shown): no significant effect on weight gain | NOAEL at 7 d ([15]; both, Sprague-Dawley, rat, in vivo): ≥ 50 mg/kg | safety margin over the efficacious dose (5 mg/kg) ([15]; rats, 7-d DRF): 10–20 fold | effect on levels of Aβ38 in plasma [16]: did not affect | sustained lowering of plasma Aβ42 and Aβ40 peptides ([16]; 200 mg/kg, day 1 of repeat-dosing phase, for over 24 h): ~70% | major metabolites [17]: no major metabolites | unique human metabolites [17]: absence of any unique human metabolites | safety margin based on comparison of systemic exposures ([18]; AUC at rat NOAEL vs predicted human AUC at 100 mg): more than 130 fold | AUC ([18]; male, rat, in vivo, 60 mg/kg): 586000 ng·h/mL | NOAEL at 28 d ([18]; rat, in vivo): 60 mg/kg | GLP 28-d repeat-dose toxicity and in vivo micronucleus study ([18]; rats, data not shown): negative | fabs in humans (expected) [19]: ~90% | predicted human CL ([19]; allometric scaling from mouse, rat, NHP): ~5 mL/min/kg | AUC ([19]; human, plasma): 4320 ng·h/mL | unbound average Ceffective ([20]; plasma unbound fraction 0.1%): ~0.58 ng/mL | unbound average Ceffective ([20]; plasma unbound fraction 1.0%): 5.8 ng/mL | AUC ([20]; rat, plasma): 13800 ng·h/mL
